Our source for the Ki, Activity and viability values is ChEMBL document CHEMBL4196237, “Heterocoumarins Are Selective Carbonic Anhydrase IX and XII Inhibitors with Cytotoxic Effects against Cancer Cells Lines” (ACS Med Chem Lett, 2018).

Broadly, the Ki is a measure of affinity in units of concentration, obtained from inhibition or displacement.

One test deals with Carbonic anhydrase 1 (Homo sapiens, UniProt P00915). Put plainly: Inhibition of recombinant human carbonic anhydrase 1 incubated 6 h prior to testing by CO2 hydration based stopped-flow assay.
Chain of Carbonic anhydrase 1 (P00915 whole entry): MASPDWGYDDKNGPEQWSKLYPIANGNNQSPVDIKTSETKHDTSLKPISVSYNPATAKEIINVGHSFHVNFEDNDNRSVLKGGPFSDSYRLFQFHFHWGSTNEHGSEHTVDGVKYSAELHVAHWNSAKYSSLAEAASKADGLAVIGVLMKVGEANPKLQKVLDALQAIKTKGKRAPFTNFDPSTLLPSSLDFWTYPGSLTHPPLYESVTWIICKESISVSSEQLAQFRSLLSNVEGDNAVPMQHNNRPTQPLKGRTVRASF
The next test addresses Carbonic anhydrase 9 (Homo sapiens, UniProt Q16790). Briefly: Inhibition of recombinant human carbonic anhydrase 9 incubated 15 mins prior to testing by CO2 hydration based stopped-flow assay.
The target of another test is Carbonic anhydrase 2 (Homo sapiens, UniProt P00918). Put plainly: Inhibition of recombinant human carbonic anhydrase 2 incubated 6 h prior to testing by CO2 hydration based stopped-flow assay.
For test [1], the system named is MDA-MB-231. Put plainly: Cytotoxicity against human MDA-MB-231 cells assessed as reduction in cell viability at 1 to 300 uM after 48 hrs under hypoxic conditions by MTT assay. In kind it is functional, cell-based. In general terms: Tetrazolium assays rely on reduction of a dye to a coloured formazan, in cell work by metabolically active cells.
Test [2] has as its system MDA-MB-231. Put plainly: Cytotoxicity against human MDA-MB-231 cells assessed as reduction in cell viability at 1 to 300 uM after 48 hrs under normoxic conditions by MTT assay. In kind it is functional, cell-based.
In test [3] the test system is PC-3. Put plainly: Cytotoxicity against human PC3 cells assessed as reduction in cell viability at 1 to 300 uM after 48 hrs under hypoxic conditions by MTT assay. It counts as functional, cell-based. An outline of the steps: (§1)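 PC3 human prostate cancer cells incubated 48 h with compound at a range of concentrations, under normoxia or under hypoxia (1% O2). Viability is expressed relative to control, with significance tested against control at p < 0.05, 0.01 and 0.001.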

Test [4] relates to PC-3. Briefly: Cytotoxicity against human PC3 cells assessed as reduction in cell viability at 1 to 300 uM after 48 hrs under normoxic conditions by MTT assay. It counts as functional, cell-based. The method, boiled down: as §1
Test [5] deals with T1, Carbonic anhydrase 12 (Homo sapiens, UniProt O43570). Briefly: Inhibition of recombinant human carbonic anhydrase 12 incubated 15 mins prior to testing by CO2 hydration based stopped-flow assay.
T1 sequence (O43570 whole entry): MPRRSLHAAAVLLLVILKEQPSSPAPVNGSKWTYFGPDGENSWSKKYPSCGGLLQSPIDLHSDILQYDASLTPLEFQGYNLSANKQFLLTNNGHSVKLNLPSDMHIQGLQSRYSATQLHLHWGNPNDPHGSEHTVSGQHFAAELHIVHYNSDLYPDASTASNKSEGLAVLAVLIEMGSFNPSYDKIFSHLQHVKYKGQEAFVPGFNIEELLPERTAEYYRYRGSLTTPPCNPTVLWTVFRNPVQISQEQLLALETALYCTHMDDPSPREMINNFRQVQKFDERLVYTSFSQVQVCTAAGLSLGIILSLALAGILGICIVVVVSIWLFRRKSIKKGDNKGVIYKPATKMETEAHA
For test [6], the target named is T1, Carbonic anhydrase 12. Briefly: Inhibition of recombinant human carbonic anhydrase 12 incubated 6 h prior to testing by CO2 hydration based stopped-flow assay.
Test [7] concerns MDA-MB-231. Put plainly: Cytotoxicity against human MDA-MB-231 cells assessed as reduction in cell viability at 30 uM after 48 hrs under hypoxic conditions by MTT assay relative to control. It counts as functional.
In test [8] the test system is MDA-MB-231. Put plainly: Cytotoxicity against human MDA-MB-231 cells assessed as reduction in cell viability at 300 uM after 48 hrs under hypoxic conditions by MTT assay relative to control. It counts as functional.
The test system of test [9] is MDA-MB-231. Briefly: Cytotoxicity against human MDA-MB-231 cells assessed as reduction in cell viability at 300 uM after 48 hrs under normoxic conditions by MTT assay relative to control. It counts as functional.
For test [10], the system named is PC-3. Briefly: Cytotoxicity against human PC3 cells assessed as cell viability at 300 uM after 48 hrs under hypoxic conditions by MTT assay relative to control. In kind it is functional. As to conditions: PC-3, 48 h, read-out: Activity. The method, boiled down: as §1
Test [11] concerns PC-3. Put plainly: Cytotoxicity against human PC3 cells assessed as cell viability at 300 uM after 48 hrs under normoxic conditions by MTT assay relative to control. It counts as functional. As to conditions: PC-3, 48 h, read-out: Activity. The method, boiled down: as §1
The test system of test [12] is MDA-MB-231. Briefly: Cytotoxicity against human MDA-MB-231 cells assessed as reduction in cell viability at 30 uM after 48 hrs under normoxic conditions by MTT assay relative to control. It counts as functional.
Test [13] concerns PC-3. Briefly: Cytotoxicity against human PC3 cells assessed as cell viability at 100 to 300 uM after 48 hrs under hypoxic conditions by MTT assay relative to control. In kind it is functional. The method, boiled down:
as §1

For test [14], the system named is PC-3. Briefly: Cytotoxicity against human PC3 cells assessed as cell viability at 30 uM after 48 hrs under hypoxic conditions by MTT assay relative to control. It counts as functional. To be noted: PC-3, 48 h, read-out: Activity. An outline of the steps: as §1
Test [15] concerns PC-3. Put plainly: Cytotoxicity against human PC3 cells assessed as cell viability at 30 uM after 48 hrs under normoxic conditions by MTT assay relative to control. It counts as functional. As to conditions: PC-3, 48 h, read-out: Activity. An outline of the steps:
as §1

Test [16] has as its system PC-3. Put plainly: Cytotoxicity against human PC3 cells assessed as cell viability at higher concentration after 48 hrs under normoxic conditions by MTT assay relative to control. It counts as functional. The method, boiled down: as §1

The structures appear in SMILES notation. Activity calls are given as the source filed them. The calls are words filed in the database; no cut-off is given here.

`O=c1ccc2cccc(Br)c2[nH]1`: the Ki on Carbonic anhydrase 1 was over 10 µM; at Carbonic anhydrase 9, 0.0234 µM; at Carbonic anhydrase 2, over 10 µM.

On to `[Se]=c1ccc2ccccc2[nH]1`, for which the Ki on Carbonic anhydrase 1 was over 10 µM; on Carbonic anhydrase 9, 0.0544 µM; at Carbonic anhydrase 2, over 10 µM. The result in the test on MDA-MB-231 [1], in the test with MDA-MB-231 [2], in the test with PC-3 [3] and in the test on PC-3 [4] was inactive.

Take `Cc1ccc2[se]c(=O)ccc2c1`: the Ki on Carbonic anhydrase 1 is over 10 µM; on Carbonic anhydrase 9 it was 0.0561 µM; at Carbonic anhydrase 2, over 10 µM; at Carbonic anhydrase 12 [5], 0.0076 µM.

As for `Cn1c(=O)ccc2ccccc21`, the Ki on Carbonic anhydrase 1 was over 10 µM; at Carbonic anhydrase 9, 0.0446 µM; on Carbonic anhydrase 2, over 10 µM; at Carbonic anhydrase 12 [6], 0.0835 µM.

For the molecule `Cc1ccc2[nH]c(=O)ccc2c1`, the figures for the Ki at Carbonic anhydrase 1, on Carbonic anhydrase 9 and on Carbonic anhydrase 2 were over 10 µM, 0.123 µM and over 10 µM, respectively.

Consider `O=c1ccc2ccccc2[se]1`, for which the Activity in the test with MDA-MB-231 [7] is given as over 50%; in the test with MDA-MB-231 [8], 90%; with MDA-MB-231 [9] it was 28%. The Ki was over 10 µM on Carbonic anhydrase 1, 0.0263 µM on Carbonic anhydrase 9 and over 10 µM on Carbonic anhydrase 2. The viability at 300 µM in the test on PC-3 [10] and with PC-3 [11] was 68% throughout.

Turning to `O=c1ccc2cccc(Cl)c2[nH]1`, the Ki on Carbonic anhydrase 1 was over 10 µM; at Carbonic anhydrase 9 it was 0.023 µM; at Carbonic anhydrase 2 it was over 10 µM.

On to `Oc1ccc2ccccc2n1`, for which the Ki on Carbonic anhydrase 1 and on Carbonic anhydrase 2 was over 10 µM in each case.

`O=c1ccc2ccccc2[te]1`: the Ki on Carbonic anhydrase 1 was over 10 µM; on Carbonic anhydrase 9, 0.059 µM; on Carbonic anhydrase 2, over 10 µM; at Carbonic anhydrase 12 [5], 0.0082 µM. Besides, the Activity with MDA-MB-231 [8] worked out at 22%; in the test with MDA-MB-231 [12] it was 15.9%; with PC-3 [13] it was 38%; in the test on PC-3 [16], 19%. Further, the viability at 30 µM in the test on PC-3 [14] is 71%; in the test on PC-3 [15] it was 54%.

`O=c1ccc2cccc(F)c2[nH]1`: the values for the Ki on Carbonic anhydrase 1, at Carbonic anhydrase 9 and on Carbonic anhydrase 2 were over 10 µM, 0.0588 µM and over 10 µM, respectively.

Regarding `Cn1c(=[Se])ccc2ccccc21`, the inhibition constant Ki on Carbonic anhydrase 1 is over 10 µM; on Carbonic anhydrase 9, 0.172 µM; on Carbonic anhydrase 2, over 10 µM; at Carbonic anhydrase 12 [5], 0.0864 µM.

Take `Cc1ccc2[se]c(=S)ccc2c1`: the results for the Ki at Carbonic anhydrase 1, at Carbonic anhydrase 9 and at Carbonic anhydrase 2 were over 10 µM, 0.0599 µM and over 10 µM, respectively. Also, the Activity with MDA-MB-231 [12] was determined as 61%. For the same molecule, in the test with MDA-MB-231 [1], the result was inactive. In addition, the viability at 30 µM stood at 79% in the test on PC-3 [14] and 51% in the test with PC-3 [15].

Turning to `S=c1ccc2ccccc2[se]1`, the Ki on Carbonic anhydrase 1 is over 10 µM; at Carbonic anhydrase 9, 0.0395 µM; on Carbonic anhydrase 2 it was over 10 µM.
